Experimental data as given in article PMC5725227 (Pharmaceutical research, 2014).

What was measured:
A549 cells = assay: In-vitro cytotoxicity, crystal violet dye assay; type: cell-based, human
[1] = Plasma pharmacokinetics after i.v. administration; type: in vivo, BALB/c mice; details: DIM-P, 5.0 mg/kg equivalent of DIM-P
Summary of the method: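 BALB/c mice, randomized (n = 6 per group) and fasted overnight, received a single i.v. dose (DIM-P equivalent 5.0 mg/kg). Plasma was deproteinized with acetonitrile and spun 15 min at 10,000 g. Analysis was C18 HPLC with acetonitrile:water 90:10 at 1.0 mL/min, UV 242 nm. Parameters were derived non-compartmentally.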

Row | Structure (SMILES) | IC50 (A549 cells; A549 cells, 72 h) | Cl [1] | Cmax [1] | K10-HL [1] | MRT [1] | Vss [1] | AUC0–24 ([1]; non-compartment analysis) | IC50 (A549 cells; Homo sapiens, A549, 72 h)
1 | c1ccc(-c2ccc(C(c3c[nH]c4ccccc34)c3c[nH]c4ccccc34)cc2)cc1 [DIM-P, DIM-C-pPhC6H5] | 6.8 ± 0.7 µM | 0.629 ± 0.173 mL/min/kg | 216.25 ± 23.59 µg/mL | 2.98 ± 0.65 hr^−1 | 2.79 ± 1.02 h | 0.18598 ± 0.02989 L/kg | 124.22 ± 13.65 µg·h/mL | 
2 | CC(=O)O[C@@]12CO[C@@H]1C[C@H](O)[C@@]1(C)C(=O)[C@H](O)C3=C(C)[C@@H](OC(=O)[C@H](O)[C@@H](NC(=O)OC(C)(C)C)c4ccccc4)C[C@@](O)([C@@H](OC(=O)c4ccccc4)[C@H]21)C3(C)C [Doc, Docetaxel, reference compound] |  |  |  |  |  |  |  | 0.02 ± 0.01 µM
